According to ChEMBL document CHEMBL3627653, “Synthesis and biological evaluation of spiro[cyclopropane-1,3'-indolin]-2'-ones as potential anticancer agents” (Bioorg Med Chem Lett, 2015):
The source made the active and inactive calls. The rule behind the calls is not given here.

Columns and labels:
[1] = system: MCF7; experiment: Anticancer activity against human MCF7 cells; type: functional
Summary of the method: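 Human MCF-7 breast cancer cells exposed to compound for 48 h. The IC50 (50% inhibitory concentration) is reported as the average of three individual experiments.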

[2] = system: A549; experiment: Anticancer activity against human A549 cells assessed as reduction in cell viability incubated for 48 hrs by MTT assay; type: functional, cell-based; conditions: A549, 48 h
[3] = system: MCF7; experiment: Anticancer activity against human MCF7 cells assessed as reduction in cell viability incubated for 48 hrs by MTT assay; type: functional, cell-based; conditions: MCF7, 48 h
[4] = system: HT-29; experiment: Anticancer activity against human HT-29 cells assessed as reduction in cell viability incubated for 48 hrs by MTT assay; type: functional, cell-based; conditions: HT-29, 48 h
[5] = system: HeLa; experiment: Anticancer activity against human HeLa cells assessed as reduction in cell viability incubated for 48 hrs by MTT assay; type: functional, cell-based
[6] = system: DU-145; experiment: Anticancer activity against human DU145 cells assessed as reduction in cell viability incubated for 48 hrs by MTT assay; type: functional, cell-based; conditions: DU-145, 48 h
[7] = system: DU-145; experiment: Reduction in mitochondrial membrane potential in human DU145 cells assessed as cell level at Q1-upper right quadrant at 3 uM incubated for 48 hrs by JC1 dye staining based flow cytometry (reference value: 95.1%); type: functional; parameters: scale not given: the % may be the effect or the level left
Summary of the method: (§1)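 After 48 h exposure at 1.5 or 3 μM, DU-145 cells were stained with JC-1 to track loss of mitochondrial membrane potential (ΔΨm) and read on a FACScan flow cytometer. Untreated control and nocodazole (1.5 μM) were run alongside.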

[8] = system: HEK293; experiment: Cytotoxic activity against human HEK293 cells assessed as reduction in cell viability incubated for 48 hrs by MTT assay; type: cell-based; conditions: HEK293, 48 h
[9] = system: DU-145; experiment: Induction of cell cycle arrest in human DU145 cells assessed as accumulation at G2/M phase at 3 uM incubated for 48 hrs by propidium iodide staining based flow cytometry (reference value: 6.51%); type: functional
[10] = system: DU-145; experiment: Induction of apoptosis in human DU145 cells assessed as necrotic cells level at 3 uM incubated for 48 hrs by Annexin V-FITC and propidium iodide staining based flow cytometry (reference value: 3.56%); type: functional
[11] = system: DU-145; experiment: Induction of cell cycle arrest in human DU145 cells assessed as accumulation at S phase at 3 uM incubated for 48 hrs by propidium iodide staining based flow cytometry (reference value: 1.74%); type: functional
[12] = system: DU-145; experiment: Anticancer activity against human DU145 cells; type: functional, cell-based
[13] = system: DU-145; experiment: Reduction in mitochondrial membrane potential in human DU145 cells assessed as cell level at Q1-upper left quadrant at 3 uM incubated for 48 hrs by JC1 dye staining based flow cytometry (reference value: 1.6%); type: functional; parameters: scale not given: the % may be the effect or the level left; summary of the method: as §1
[14] = system: DU-145; experiment: Induction of cell cycle arrest in human DU145 cells assessed as accumulation at subG1 phase at 3 uM incubated for 48 hrs by propidium iodide staining based flow cytometry (reference value: 9.12%); type: functional
[15] = system: DU-145; experiment: Reduction in mitochondrial membrane potential in human DU145 cells assessed as cell level at Q1-lower right quadrant at 3 uM incubated for 48 hrs by JC1 dye staining based flow cytometry (reference value: 3.1%); type: functional; parameters: scale not given: the % may be the effect or the level left; summary of the method: as §1
[16] = system: DU-145; experiment: Induction of apoptosis in human DU145 cells assessed as early apoptotic cells level at 1.5 uM incubated for 48 hrs by Annexin V-FITC and propidium iodide staining based flow cytometry (reference value: 4.73%); type: functional
[17] = system: DU-145; experiment: Reduction in mitochondrial membrane potential in human DU145 cells assessed as cell level at Q1-upper left quadrant at 1.5 uM incubated for 48 hrs by JC1 dye staining based flow cytometry (reference value: 1.6%); type: functional; parameters: scale not given: the % may be the effect or the level left; summary of the method: as §1
[18] = system: DU-145; experiment: Reduction in mitochondrial membrane potential in human DU145 cells assessed as cell level at Q1-lower left quadrant at 1.5 uM incubated for 48 hrs by JC1 dye staining based flow cytometry (reference value: 0.1%); type: functional; parameters: scale not given: the % may be the effect or the level left; summary of the method: as §1
[19] = system: DU-145; experiment: Induction of cell cycle arrest in human DU145 cells assessed as accumulation at G2/M phase at 1.5 uM incubated for 48 hrs by propidium iodide staining based flow cytometry (reference value: 6.51%); type: functional
[20] = system: DU-145; experiment: Induction of cell cycle arrest in human DU145 cells assessed as accumulation at S phase at 1.5 uM incubated for 48 hrs by propidium iodide staining based flow cytometry (reference value: 1.74%); type: functional
[21] = system: DU-145; experiment: Reduction in mitochondrial membrane potential in human DU145 cells assessed as cell level at Q1-lower right quadrant at 1.5 uM incubated for 48 hrs by JC1 dye staining based flow cytometry (reference value: 3.1%); type: functional; parameters: scale not given: the % may be the effect or the level left; summary of the method: as §1
[22] = system: DU-145; experiment: Induction of apoptosis in human DU145 cells assessed as viable cells level at 3 uM incubated for 48 hrs by Annexin V-FITC and propidium iodide staining based flow cytometry (reference value: 87.88%); type: functional
[23] = system: DU-145; experiment: Induction of cell cycle arrest in human DU145 cells assessed as accumulation at G0/G1 phase at 3 uM incubated for 48 hrs by propidium iodide staining based flow cytometry (reference value: 79.81%); type: functional
[24] = system: DU-145; experiment: Induction of apoptosis in human DU145 cells assessed as increase in caspase-3 levels level at 1.5 and 3 uM incubated for 48 hrs by ELISA method; type: functional
Summary of the method: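 Caspase-3 levels measured in DU-145 cells after 48 h treatment at 1.5 and 3 μM and expressed relative to untreated control. Data are mean ± SD of two experiments each run in triplicate; significance set at P < 0.005 versus control.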

[25] = system: DU-145; experiment: Reduction in mitochondrial membrane potential in human DU145 cells assessed as cell level at Q1-lower left quadrant at 3 uM incubated for 48 hrs by JC1 dye staining based flow cytometry (reference value: 0.1%); type: functional; parameters: scale not given: the % may be the effect or the level left; summary of the method: as §1
[26] = system: DU-145; experiment: Induction of apoptosis in human DU145 cells assessed as early apoptotic cells level at 3 uM incubated for 48 hrs by Annexin V-FITC and propidium iodide staining based flow cytometry (reference value: 4.73%); type: functional
[27] = system: DU-145; experiment: Induction of cell cycle arrest in human DU145 cells assessed as accumulation at G0/G1 phase at 1.5 uM incubated for 48 hrs by propidium iodide staining based flow cytometry (reference value: 79.81%); type: functional
[28] = system: DU-145; experiment: Reduction in mitochondrial membrane potential in human DU145 cells at 3 uM incubated for 48 hrs by JC1 dye staining based flow cytometry; type: functional, cell-based; summary of the method: as §1
[29] = system: DU-145; experiment: Reduction in mitochondrial membrane potential in human DU145 cells at 1.5 uM incubated for 48 hrs by JC1 dye staining based flow cytometry; type: functional, cell-based; summary of the method: as §1
[30] = system: DU-145; experiment: Induction of apoptosis in human DU145 cells assessed as late apoptotic cells level at 1.5 uM incubated for 48 hrs by Annexin V-FITC and propidium iodide staining based flow cytometry (reference value: 3.83%); type: functional
[31] = system: DU-145; experiment: Induction of apoptosis in human DU145 cells assessed as late apoptotic cells level at 3 uM incubated for 48 hrs by Annexin V-FITC and propidium iodide staining based flow cytometry (reference value: 3.83%); type: functional
[32] = system: DU-145; experiment: Induction of cell cycle arrest in human DU145 cells assessed as accumulation at subG1 phase at 1.5 uM incubated for 48 hrs by propidium iodide staining based flow cytometry (reference value: 9.12%); type: functional
[33] = system: DU-145; experiment: Induction of apoptosis in human DU145 cells assessed as necrotic cells level at 1.5 uM incubated for 48 hrs by Annexin V-FITC and propidium iodide staining based flow cytometry (reference value: 3.56%); type: functional
[34] = system: DU-145; experiment: Induction of apoptosis in human DU145 cells assessed as viable cells level at 1.5 uM incubated for 48 hrs by Annexin V-FITC and propidium iodide staining based flow cytometry (reference value: 87.88%); type: functional
[35] = system: DU-145; experiment: Reduction in mitochondrial membrane potential in human DU145 cells assessed as cell level at Q1-upper right quadrant at 1.5 uM incubated for 48 hrs by JC1 dye staining based flow cytometry (reference value: 95.1%); type: functional; parameters: scale not given: the % may be the effect or the level left; summary of the method: as §1

| Compound | IC50 [2] | IC50 [3] | IC50 [4] | IC50 [5] | IC50 [6] | Activity [16] | Activity [17] | Activity [18] | Activity [19] | Activity [20] | Activity [21] | Activity [27] | Activity [29] | Activity [30] | Activity [32] | Activity [33] | Activity [34] | Activity [35] | further results |
| --- | --- | --- | --- | --- | --- | --- | --- | --- | --- | --- | --- | --- | --- | --- | --- | --- | --- | --- | --- |
| CC(=O)N1C(=O)[C@]2(Sc3ncccc3C(=O)N2c2ccccc2)c2cc(Br)ccc21 | – | – | – | – | – | – | – | – | – | – | – | – | – | – | – | – | – | – | GI50 [1]: 2.13 µM |
| CN1O[C@@]2(C[C@@H]1c1ccccc1)C(=O)Nc1ccccc12 | – | – | – | – | – | – | – | – | – | – | – | – | – | – | – | – | – | – | GI50 [1]: 2.6 µM |
| CCOC(=O)[C@H]1[C@H](C(O)c2ccc(OC)cc2)C12C(=O)Nc1ccccc12 (relative stereo) | 27.5 µM | 4.78 µM | 2.29 µM | 5.78 µM | 1.94 µM | – | – | – | – | – | – | – | – | – | – | – | – | – | – |
| CCOC(=O)[C@H]1[C@H](C(=O)c2ccccc2)C12C(=O)Nc1ccccc12 (relative stereo) | 5.12 µM | 3.98 µM | 3.89 µM | 7.5 µM | 2.08 µM | 56.01% | 2.9% | 0.8% | 2.27% | 16.58% | 6.6% | 2.11% | Active | 78.52% | 7.77% | 0.62% | 4.19% | 89.7% | Activity [7]: 85.1%; IC50 [8]: 64.6 µM; Activity [9]: 8.93%; Activity [10]: 10.74%; Activity [11]: 70.57%; IC50 [12]: 2.08 µM; Activity [13]: 2.2%; Activity [14]: 84.93%; Activity [15]: 11.1%; Activity [22]: 17.66%; Activity [23]: 4.03%; fold change (FC) [24]: 2; Activity [25]: 1.6%; Activity [26]: 22.15%; Activity [28]: Active; Activity [31]: 10.12% |
| CCOC(=O)[C@H]1[C@H](C(=O)c2ccc(C)cc2)C12C(=O)Nc1ccc(Br)cc12 (relative stereo) | 4.56 µM | 3.63 µM | 1.87 µM | 16.1 µM | 1.86 µM | 57.28% | 3.1% | 1.1% | 2.1% | 26.17% | 7.5% | 1.35% | Active | 66.31% | 8.8% | 3.41% | 2.74% | 88.1% | Activity [7]: 84.1%; IC50 [8]: 79.4 µM; Activity [9]: 3.16%; Activity [10]: 11.5%; Activity [11]: 64.01%; Activity [13]: 2.1%; Activity [14]: 85.57%; Activity [15]: 12%; Activity [22]: 17%; Activity [23]: 3.4%; fold change (FC) [24]: 2; Activity [25]: 1.8%; Activity [26]: 22.98%; Activity [28]: Active; Activity [31]: 18.78% |
| CCOC(=O)[C@H]1[C@H](C(=O)c2ccc([N+](=O)[O-])cc2)C12C(=O)Nc1ccc(Br)cc12 (relative stereo) | 30.5 µM | > 100 µM | 42.6 µM | 68.9 µM | 31.6 µM | – | – | – | – | – | – | – | – | – | – | – | – | – | – |
| COC(=O)Nc1nc2cc(C(=O)c3cccs3)ccc2[nH]1 [NOCODAZOLE] | – | – | – | – | – | 9.52% | 2.8% | 1.4% | 26.59% | 5.61% | 8.3% | 57.63% | Active | 5.35% | 9.25% | 3.92% | 81.21% | 87.5% | – |
